An excerpt weighted towards active compounds, which were near 3.1% of everything screened.
GPR7 antagonist: blocks human GPR7 receptor signaling; GPR7-expressing cells, fluorescence antagonist assay; P48145; inhibition, % at 4.4 µM; 290,000 tested, 1.1% active; in the data active = inhibition above about 16%, passing the limit was not always enough;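 also: cells stimulated with the agonist NPW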
OX1R antag-1: antagonists of human orexin 1 receptor (OX1R). AID 485270. O43613. inhibition, % at 6.6 µM. 330,000 tested, 1.8% active. OX1R-expressing cells, FRET antagonist read-out; in the data active = inhibition mostly above about 38%, no sharp cut-off; inactive = mostly below about 40%
CHO parental Ca: counter-screen: ATP calcium response change in parental CHO cells. parental CHO-K1, ATP-induced calcium, Fluo-8 fluorescence. inhibition, % at 5.6 µM. 330,000 tested, 0.63% active;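 active = inhibition above that plate's mean sample inhibition plus 3 SD, cut at about 26% in these data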
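Test system: untransfected parental CHO cell line; also added: ATP stimulus; dosing: 5.6 µM, single dose; signal: calcium-sensitive Fluo-8 fluorescence; measure: percent inhibition of ATP-evoked calcium rise, normalized to controls; benchmarks: low control ATP plus DMSO, high control DMSO only; replication: one well per compound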
OX1R antag-2: human HCRTR1 antagonism; AID 434989; O43613; inhibition, % at 5 µM; CHO/OX1R cells, Fluo-8 calcium fluorescence, orexin A; 330,000 tested, 0.43% active;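 active = inhibition above its plate's threshold, mean inhibition of all tested compounds on the plate plus 3 SD, cut at about 37% in these data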
GalR3 antagonist: antagonists of human GalR3. O60755. HEK293 GalR3-CNG cAMP membrane potential fluorescence; galR3 body fused to GalR1 C-terminus. inhibition, % at 3 µM. 360,000 tested, 0.44% active. AID 651719;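 active = inhibition above the screen-wide average plus 3 SD, cut at about 13% in these data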;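 also: forskolin and galanin both at EC90 stimulate the cells; cAMP rise reported by CNG channel membrane potential dye signal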
Target sequence (O60755 1-299 limits assumed): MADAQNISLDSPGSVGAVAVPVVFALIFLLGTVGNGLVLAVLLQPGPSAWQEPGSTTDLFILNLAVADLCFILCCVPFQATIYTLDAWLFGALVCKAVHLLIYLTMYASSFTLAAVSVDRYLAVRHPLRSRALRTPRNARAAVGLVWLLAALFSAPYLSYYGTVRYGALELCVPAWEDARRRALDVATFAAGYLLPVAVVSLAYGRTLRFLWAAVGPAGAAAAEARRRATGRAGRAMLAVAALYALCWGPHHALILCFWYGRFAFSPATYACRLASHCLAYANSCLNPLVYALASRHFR
GPR7 antag conf: human GPR7 antagonism, confirmation assay; 2,400 tested, 52% active; inhibition, % at 4.4 µM; GPR7-expressing cells, calcium fluorescence antagonist mode; AID 1952; shares compounds with GPR7 antagonist; in the data active = inhibition above about 24%;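 also: stimulated with the GPR7 agonist NPW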
MCHR1 antagonist: counter-screen for GPR7 antagonists: antagonists of human MCHR1; shares compounds with GPR7 antagonist; MCHR1-expressing cells, fluorescence antagonist assay; inhibition, % at 4.4 µM; 2,400 tested, 62% active; AID 2148; in the data active = inhibition above about 22%
Numbers stand for hits; n = inactive; x = no result shown.

SMILES	GPR7 antagonist	OX1R antag-1	CHO parental Ca	OX1R antag-2	GalR3 antagonist	GPR7 antag conf	MCHR1 antagonist
COc1ccc(N=C2S/C(=C\c3ccc(Cl)c([N+](=O)[O-])c3)C(=O)N2CCN(C)C)cc1	48	n	n	n	n	65	59
O=S(=O)(c1ccc(Cl)cc1)N(Cc1ccccn1)Cc1ccccn1	36	n	n	n	n	n	n
CSc1nc2ccc(NC(=O)COc3ccccc3F)cc2s1	x	n	n	n	n	x	x
COc1ccc(-n2c(=O)[nH]c3cc(C(=O)NCCc4ccc(Cl)cc4)ccc3c2=O)cc1OC	36	n	n	n	n	36	60
CC(=O)c1ccc(NC(=S)NC(=O)/C=C/c2ccc(F)cc2)cc1	48	n	n	n	x	n	n
O=C(c1ccco1)N1CCN(S(=O)(=O)c2ccc(S(=O)(=O)NC3CCCCC3)cc2)CC1	x	n	n	n	n	x	n
COc1ccc(N2CCN(C(=O)CNC(=O)c3ccco3)CC2)cc1	n	n	n	n	n	x	x
Cc1onc(-c2ccccc2Cl)c1C(=O)NCC(=O)O	n	n	n	n	n	x	x
CCOc1ccc(-c2nnc(N)s2)cc1	29	n	n	n	n	n	n
COc1ccc(OC)c(S(=O)(=O)Nc2cc(C)on2)c1	n	n	n	n	n	x	x
C[C@@H]1COc2cccc(NCCO)c2S(=O)(=O)N1	x	x	x	x	n	x	x
CN(C)CCNC(=O)c1ccc(Sc2ccc(Br)cc2)c([N+](=O)[O-])c1	23	n	n	n	n	37	42
CC(C)Oc1ccc(C(CCN)C2CCCCC2)cc1 (stereo unspecified)	55	n	n	n	n	49	67
O=C(CCC1CC(=O)Nc2ccccc21)NCc1ccc(F)cc1 (stereo unspecified)	33	n	n	n	n	n	23
CN(C(=O)COC(=O)/C=C/c1ccc2ccccc2n1)C1CCS(=O)(=O)C1 (stereo unspecified)	n	n	n	n	n	x	x
Cc1ccc(S(=O)(=O)CC(=O)Nc2ncc([N+](=O)[O-])s2)cc1	n	n	n	n	n	x	x
O=C(c1ccc2ccccc2c1)N1CCN(c2ccc([N+](=O)[O-])c(N3CCOCC3)c2)CC1	n	n	n	n	n	x	x
Cc1cccc(OCCNc2ccc([N+](=O)[O-])cn2)c1	32.2	n	n	n	n	48.2	38.9
CN(Cc1ccccn1)C(=O)CC1C(=O)NCCN1Cc1cccc(Oc2ccccc2)c1 (stereo unspecified)	26	n	n	n	n	n	n
O=C(Nc1ccccc1)Nc1ccc2nnsc2c1	33	n	n	n	n	28	62
OC(C#CCCN1CCCCC1)(c1ccccc1)C1CCCCC1 (stereo unspecified)	n	n	n	n	n	x	x
CCC1(C)N([O-])C(C)=C(c2ccccc2)[N+]1=O (stereo unspecified)	28	n	n	n	n	n	n
CCN(CC)CCN1C(=O)/C(=C\c2ccc(Cl)c([N+](=O)[O-])c2)SC1=Nc1ccc(OC)cc1	46	n	n	n	n	75	60
O=C1CC2(CCCC2)C(=O)N1c1ccc(S(=O)(=O)NCC2CC2)cc1Cl	n	n	n	n	n	x	x
Cn1c(SCc2ccc([N+](=O)[O-])cc2)nnc1-c1ccncc1	n	n	n	n	n	x	x
SMILES	GPR7 antagonist	OX1R antag-1	CHO parental Ca	OX1R antag-2	GalR3 antagonist	GPR7 antag conf	MCHR1 antagonist
COC(=O)[C@@H](Cc1c[nH]c2ccccc12)NC(=O)CCC(=O)c1ccc(Br)cc1	x	n	n	n	n	x	n
COc1ccc(C(=O)c2cc([N+](=O)[O-])ccc2N2CCCC2)cc1	n	n	n	n	n	x	x
O=C(COc1coc(CN2CCc3ccccc32)cc1=O)Nc1cccc(F)c1	x	n	n	n	n	x	x
CC(C)Oc1ccc(C(=O)NC2CCCCC2)cc1	n	n	n	n	n	x	x
Brc1c(CSc2nnc(-c3ccco3)o2)nc2ccccn12	24	n	n	n	n	n	n
COc1cc(CNC(C)(C)CO)cc(Br)c1OCc1ccc(Cl)cc1Cl	29.5	n	n	n	n	57.5	57.1
Cc1ccc(Cn2nnc(C(=O)Nc3cccc(C)c3C)c2N)cc1	61	n	n	37	n	77	75
Cc1c(NC(=O)Nc2cccs2)cccc1[N+](=O)[O-]	36	n	n	n	n	n	36
